According to ChEMBL document CHEMBL4138314, “Synthesis and Evaluation of N-Phenyl-3-sulfamoyl-benzamide Derivatives as Capsid Assembly Modulators Inhibiting Hepatitis B Virus (HBV)” (J Med Chem, 2018):
pEC50: −log10 of the molar value.

How the values were obtained:
[1] = Plasma concentration in humanized mouse at 200 mg/kg, sc after 24 hrs by LC-MS/MS analysis; format: ADME, organism-based
[2] = Cmax in humanized mouse at 50 mg/kg, sc for 8 days measured on day 8 post last dose by LC-MS/MS analysis; format: ADME, organism-based; set-up: dose 50 mg/kg, route subcutaneous; settings: in vivo
HBV genotype D [3] = assay: Antiviral activity against HBV genotype D infected in human HepG2.2.15 cells assessed as inhibition of viral DNA level treated twice for 3 days measured after 6 days by real time PCR; format: functional, organism-based; settings: Hepatitis B virus
[4] = Volume of distribution at steady state in C57BL/6 mouse at 2.5 mg/kg, iv by LC-MS/MS analysis; format: ADME, organism-based; settings: in vivo, read-out: Vdss
[5] = Half life in C57BL/6 mouse at 50 mg/kg, sc by LC-MS/MS analysis; format: ADME, organism-based; settings: in vivo
[6] = AUC (0 to last) in C57BL/6 mouse at 10 mg/kg, po by LC-MS/MS analysis; format: ADME, organism-based; set-up: dose 10 mg/kg, time 0 - last, route oral; settings: in vivo
In short: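 Single-dose PK in C57BL/6 mice after intravenous or oral dosing, with oral doses of 10 and 50 mg/kg; plasma clearance and volume of distribution taken from the i.v. arm.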

[7] = Bioavailability in C57BL/6 mouse at 50 mg/kg, sc by LC-MS/MS analysis; format: ADME, organism-based; settings: in vivo
[8] = target: 5-hydroxytryptamine receptor 2B (Homo sapiens, UniProt P41595); assay: Antagonist activity at 5-HT2B (unknown origin) at 10 uM; format: functional
Chain of 5-hydroxytryptamine receptor 2B (P41595 whole entry): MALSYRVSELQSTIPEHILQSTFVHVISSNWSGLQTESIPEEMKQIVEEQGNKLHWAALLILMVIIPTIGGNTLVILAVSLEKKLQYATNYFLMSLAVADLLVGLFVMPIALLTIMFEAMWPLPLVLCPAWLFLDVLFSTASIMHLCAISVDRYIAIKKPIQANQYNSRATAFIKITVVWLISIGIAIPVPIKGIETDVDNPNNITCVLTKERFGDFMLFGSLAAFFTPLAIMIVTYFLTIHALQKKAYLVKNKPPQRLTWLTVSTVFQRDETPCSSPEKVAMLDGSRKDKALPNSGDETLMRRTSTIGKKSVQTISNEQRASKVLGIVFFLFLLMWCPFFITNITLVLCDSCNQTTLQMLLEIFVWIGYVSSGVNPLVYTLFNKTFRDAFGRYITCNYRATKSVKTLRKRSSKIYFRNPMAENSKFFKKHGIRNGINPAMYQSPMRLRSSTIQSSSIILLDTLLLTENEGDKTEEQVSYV
In short: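 Receptor/ion channel/transporter panel of 80 targets screened at 10 µM, giving percent effect at 5-HT2B; follow-up 5-HT2B functional testing in agonist and antagonist modes, with antagonist IC50 determined.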

hERG = hERG (Homo sapiens, UniProt Q12809); assay: Inhibition of human ERG at 3 uM by automated patch clamp assay (reference value: 14%)
Chain of hERG (Q12809 whole entry): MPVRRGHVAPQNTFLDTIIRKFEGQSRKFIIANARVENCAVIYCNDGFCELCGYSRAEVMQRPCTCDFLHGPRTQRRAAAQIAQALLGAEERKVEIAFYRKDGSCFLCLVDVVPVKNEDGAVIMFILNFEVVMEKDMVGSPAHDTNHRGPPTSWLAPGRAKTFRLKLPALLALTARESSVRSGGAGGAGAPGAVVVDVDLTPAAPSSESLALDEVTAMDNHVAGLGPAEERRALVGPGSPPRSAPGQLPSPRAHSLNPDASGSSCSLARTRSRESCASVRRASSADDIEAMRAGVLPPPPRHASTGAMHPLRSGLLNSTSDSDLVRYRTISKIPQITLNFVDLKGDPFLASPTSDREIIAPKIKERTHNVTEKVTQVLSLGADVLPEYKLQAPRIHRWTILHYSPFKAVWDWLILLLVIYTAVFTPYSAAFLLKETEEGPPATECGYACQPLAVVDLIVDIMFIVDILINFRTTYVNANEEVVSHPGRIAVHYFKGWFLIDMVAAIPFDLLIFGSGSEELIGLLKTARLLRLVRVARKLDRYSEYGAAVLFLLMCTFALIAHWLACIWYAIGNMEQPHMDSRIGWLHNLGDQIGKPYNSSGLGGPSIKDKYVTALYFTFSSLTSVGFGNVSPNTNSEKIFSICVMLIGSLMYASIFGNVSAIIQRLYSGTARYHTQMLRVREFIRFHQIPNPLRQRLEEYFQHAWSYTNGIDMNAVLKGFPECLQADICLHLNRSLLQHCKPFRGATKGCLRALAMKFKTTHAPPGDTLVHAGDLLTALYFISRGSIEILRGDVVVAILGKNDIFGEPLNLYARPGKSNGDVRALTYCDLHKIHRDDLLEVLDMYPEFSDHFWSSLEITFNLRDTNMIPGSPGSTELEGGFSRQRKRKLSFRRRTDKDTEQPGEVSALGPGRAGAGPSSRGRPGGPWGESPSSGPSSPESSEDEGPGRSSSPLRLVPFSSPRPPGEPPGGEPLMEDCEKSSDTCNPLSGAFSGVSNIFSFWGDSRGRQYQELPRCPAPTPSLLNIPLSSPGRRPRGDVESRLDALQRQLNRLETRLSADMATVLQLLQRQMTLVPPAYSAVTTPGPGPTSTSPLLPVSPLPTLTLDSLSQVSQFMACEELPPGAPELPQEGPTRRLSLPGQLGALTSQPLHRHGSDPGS

[9] = Drug uptake in C57BL/6 mouse liver at 50 mg/kg, sc after 24 hrs by LC-MS/MS analysis; format: ADME, organism-based; settings: read-out: Drug uptake
In short: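 C57BL/6 mice dosed subcutaneously once at 50 mg/kg, given to bypass first-pass metabolism; compound measured in plasma (ng/mL) and liver (ng/g) 24 h after dosing.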

[10] = Tmax in humanized mouse at 50 mg/kg, sc for 8 days measured on day 8 post last dose by LC-MS/MS analysis; format: ADME, organism-based; settings: in vivo
[11] = AUC (0 to 24 hrs) in humanized mouse at 200 mg/kg, sc measured on day 1 post dose by LC-MS/MS analysis; format: ADME, organism-based; set-up: dose 200 mg/kg, time < 24 hr, route subcutaneous; settings: in vivo
[12] = Half life in humanized mouse at 200 mg/kg, sc measured on day 1 post dose by LC-MS/MS analysis; format: ADME, organism-based; settings: in vivo
HBV genotype D [13] = assay: Antiviral activity against HBV genotype D infected in primary human hepatocytes assessed as inhibition of viral DNA level by qPCR analysis; format: functional, organism-based; settings: Hepatitis B virus
In short: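 Primary human hepatocytes isolated from naive chimeric mice with humanized liver and infected with HBV genotype D; HBV DNA in culture supernatant quantified by qPCR to derive EC50.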

Q: For `Cc1cc(NC(=O)c2cccc(S(=O)(=O)N[C@H]3CCOC3)c2)ccc1F`, which concentration at 24 h [1] is on record?
A: 1820 ng/mL

Q: What about the Cmax [2] of the same compound?
A: 4380 ng/mL

Q: And the pEC50 (HBV genotype D [3])?
A: 6.92

Q: What about the Vd [4] of the same compound?
A: 1.3 L/kg

Q: And the half-life [5]?
A: 318 min

Q: What about the AUC(0-t) [6] of the same compound?
A: 1990 ng·h/mL

Q: What about the bioavailability [7] of the same compound?
A: 68%

Q: And the inhibition [8]?
A: 71%

Q: And the inhibition at 3 µM (hERG)?
A: 31%

Q: And the concentration at 24 h [9]?
A: 1300 ng/g

Q: What about the Tmax [10] of the same compound?
A: 48 min

Q: What about the AUC(0-t) at 24 h [11] of the same compound?
A: 12000 ng·h/mL

Q: What about the half-life [12] of the same compound?
A: 336 min

Q: What about the pEC50 (HBV genotype D [13]) of the same compound?
A: 6.70
